# NTR1 agonist – agonists of human neurotensin receptor NTR1 | P30989 | NTR1-U2OS beta-arrestin-GFP spot imaging, agonist mode | activation, % at 20 µM | 0.17% of 330,000 active | AID 493036;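 active = activation at or above 40% of the spot to cytoplasm intensity ratio, with at least 20 cells analyzed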;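 note: 0% = DMSO without peptide and 100% = 100 nM NTR1 peptide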
# CHO parental Ca – counter-screen for OX1R antagonists: effect in parental CHO cells | parental CHO-K1, ATP-induced calcium, Fluo-8 fluorescence | inhibition, % at 5.6 µM | 0.63% of 330,000 active | AID 463079;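 active = inhibition above that plate's mean sample inhibition plus 3 SD, cut at about 26% in these data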;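 note: 0% = ATP-challenged DMSO wells and 100% = DMSO wells without ATP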
#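 Material – parental CHO cells · Reagent – ATP stimulus · Compound – single nominal dose of 5.6 µM per compound · Detection – Fluo-8 fluorescence · Read-out basis – percent inhibition of calcium signal · Controls – ATP-challenged DMSO wells low, unchallenged DMSO wells high · Repeats – no replicates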
# TAAR1 antagonist – human TAAR1 antagonism | 1.5% of 360,000 active | AID 624466 | CHO RD-HGA16 TAAR1, Fluo-8 calcium fluorescence, antagonist | inhibition, % at 3 µM;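 active = inhibition above a per-plate cutoff, the mean inhibition of test compounds on that plate plus 3 SD, cut at about 49% in these data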;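 note: 0% = DMSO plus EC80 beta-PEA response and 100% = DMSO alone without agonist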
# Target sequence (Q96RJ0 whole entry, looked up): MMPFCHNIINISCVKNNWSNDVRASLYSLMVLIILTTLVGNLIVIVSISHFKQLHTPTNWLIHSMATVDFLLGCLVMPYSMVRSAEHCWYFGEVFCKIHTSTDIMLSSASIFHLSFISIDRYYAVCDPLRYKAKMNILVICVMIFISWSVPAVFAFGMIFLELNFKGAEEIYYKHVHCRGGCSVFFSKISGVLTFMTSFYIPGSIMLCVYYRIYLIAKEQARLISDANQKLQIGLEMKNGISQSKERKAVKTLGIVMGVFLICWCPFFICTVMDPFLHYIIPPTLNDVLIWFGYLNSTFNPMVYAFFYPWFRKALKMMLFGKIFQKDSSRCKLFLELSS
#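 test system = CHO RD-HGA16 cells bearing hTAAR1 | replication = singlicate | controls = DMSO-only wells and EC80 β-PEA-stimulated wells | reagent = EC80 β-phenethylamine stimulus | read-out basis = percent inhibition of PEA-evoked calcium signal, max/basal emission ratio | schedule = seeding 17-24 h prior, 75-min 37 °C, 30-min RT dye loading | signal = kinetic Fluo-8 calcium fluorescence measurement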
# OX1R antag-1 – human HCRTR1 antagonism; O43613; CHO/OX1R cells, Fluo-8 calcium fluorescence, orexin A; inhibition, % at 5 µM; 0.43% of 330,000 active;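 active = inhibition above its plate's threshold, mean inhibition of all tested compounds on the plate plus 3 SD, cut at about 37% in these data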;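 note: 0% = orexin A challenge wells and 100% = SB-334867-A antagonist wells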
# OX1R antag-2 – antagonists of human orexin 1 receptor (OX1R); O43613; OX1R-expressing cells, FRET antagonist read-out; inhibition, % at 6.6 µM; 1.8% of 330,000 active; AID 485270; in the data active = inhibition mostly above about 38%, no sharp cut-off; inactive = mostly below about 40%;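 note: 0% = agonist challenge alone and 100% = reference antagonist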
# TAAR1 agonist – agonists of human TAAR1. activation, % at 3 µM. Q96RJ0. 0.99% of 360,000 active. CHO RD-HGA16 TAAR1, Fluo-8 calcium fluorescence; vehicle wells 0%, saturating PEA agonist 100%;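 active = activation above the mean activation of all test compounds in the run plus 3 SD, cut at about 38% in these data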
#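 Assay system – CHO-derived RD-HGA16 cells with stable Gα16 and human TAAR1 · Compound dosing – one-point dosing at 3 µM (nominal) · Incubation – 17-24 h seeding, 75 min 37 °C dye, 30 min RT · Measured by – kinetic Fluo-8 calcium fluorescence · Control set – DMSO vehicle as 0%, PEA at EC100 as 100% · Repeats – single well for each compound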
# The depositor's hits bear a star; / = no result given. The list is not random: actives were taken first. Their share in the collection is about 4%.
SMILES,NTR1 agonist,CHO parental Ca,TAAR1 antagonist,OX1R antag-1,OX1R antag-2,TAAR1 agonist
NC(=O)c1c(N)[nH]c(C(=O)c2ccccc2)c1-c1ccc(Br)cc1,/,/,-0.8,/,/,3.6
CCOC(=O)C(CNc1ccc(OCc2ccccc2)cc1)NC(=O)c1ccccc1 (stereo not given),/,/,38.1,/,/,0.6
Nc1ccc(-c2c3ccc(=O)cc-3oc3cc(O)ccc23)c(C(=O)O)c1,-3.9,57.6*,/,87.1*,62.6*,/
O=c1[nH]c(-c2ccccc2)cn1C1CCN(Cc2ccc(-c3nc4ccccc4nc3-c3ccccc3)cc2)CC1,/,/,35.8,/,/,5.2
CC(C)OCC(O)CN1CCN(CCN2C(=O)c3cccc4cccc(c34)C2=O)CC1 (stereo not given),-0.9,-7.9,-8.2,-30.4,40.6*,1.4
COc1ccc(C2=NOC(Cn3nc(-c4ccccc4)cc3C(=O)O)C2)cc1 (stereo not given),1.0,-13.2,-5.6,-3.7,-1.8,1.6
Cc1c(NS(=O)(=O)c2cccc(C(=O)Nc3cccc(F)c3)c2)c(=O)n(-c2ccccc2)n1C,4.3,/,-2.3,/,/,1.9
O=C(NC(=S)Nc1cccc2cccnc12)c1ccccc1,0.0,-13.9,0.2,-13.1,19.0,13.4
O=C1c2c(O)cccc2Cc2cccc(O)c21,1.1,4.4,103.6*,6.6,10.9,-1.9
COC(=O)c1cnn2c(C(F)(F)F)cc(-c3ccccc3)nc12,0.5,1.8,-8.5,-31.1,18.3,6.2
COc1cccc(CNCCc2c[nH]c3ccccc23)c1OCc1ccccc1,10.3,17.9,53.9*,10.1,5.8,19.3
O=C(c1ccccc1NS(=O)(=O)c1ccc([N+](=O)[O-])cc1[N+](=O)[O-])N1O[C@@H]2C=C[C@H]1C2,2.5,-8.0,-11.7,-6.7,45.6*,-0.5
c1ccc(-c2nc3nc4ccccc4nc3n2CC2CCCO2)cc1 (stereo not given),0.7,-12.0,50.9*,-17.6,23.6,21.6
C[C@H]1COc2cc(N3CCCC3)ccc2S(=O)(=O)N1,/,/,-1.6,/,/,0.2
O=C1c2cccc3c([N+](=O)[O-])ccc(c23)C(=O)N1c1ccc(Cl)cn1,-2.3,35.4*,70.8*,44.7,51.5*,1.5
Cc1occc1-c1nnc(-c2cc([N+](=O)[O-])cc([N+](=O)[O-])c2)o1,4.6,-15.8,-4.2,-20.2,59.1*,11.4
Clc1ccc(-n2ncc3c(NCC4CCCO4)ncnc32)cc1 (stereo not given),-0.4,-5.9,53.3*,-12.2,12.5,10.4
C#Cc1cccc(Nc2nc(NCc3ccccc3OC)nc3ccsc23)c1,/,/,51.6*,/,/,5.1
CCc1ccc(S(=O)(=O)NCCc2csc(-c3ccccc3)n2)s1,3.0,-0.7,34.0,45.4,40.8*,7.4
Cc1cc(NC(=O)Nc2ccc(Cl)cc2)no1,3.9,2.0,18.5,8.3,37.0,22.4
Cc1sc2nc3n(c(=O)c2c1C)CCCCC3,-0.6,-14.0,-7.3,-10.2,8.2,-4.1
Cc1ccc(Cl)c2c1NC(=O)C2=O,1.0,-7.0,6.9,2.9,36.7,5.5
COc1ccc(C2=NOC(Cn3nc(C(=O)NCc4ccc(C)cc4)cc3-c3ccccc3)C2)cc1 (stereo not given),0.4,1.2,57.8*,4.3,43.7,11.7
O=C(NC1CCCC1)c1ccc([N+](=O)[O-])s1,0.7,3.7,-20.2,-33.1,61.1*,3.8
Cc1nnc(SCC(=O)Nc2nc(-c3ccccc3)cs2)n1N,0.4,-17.2,14.6,-0.6,8.6,7.4
SMILES,NTR1 agonist,CHO parental Ca,TAAR1 antagonist,OX1R antag-1,OX1R antag-2,TAAR1 agonist
CC1=C(C(=O)N(C)C)CC(CC(=O)NC2CCCCC2)C(=O)N1Cc1ccccc1 (stereo not given),/,/,-14.6,/,/,0.8
O=C(Oc1cccc(Nc2ncnc3ccccc23)c1)c1ccccc1Cl,14.6,71.0*,73.6*,53.0*,95.2*,14.0
Clc1ccc(CN(Cc2ccccc2)C(c2cccs2)c2nnnn2C2CCCC2)cc1 (stereo not given),2.3,-30.5,-13.4,-23.8,19.3,2.3
Cc1ccc(C(C)NC(=O)COC(=O)C2=COCCO2)cc1C (stereo not given),-0.2,-19.5,-6.9,-12.0,0.3,-1.4
CCOC(=O)c1[nH]c(C)c(C(=O)Nc2ccc(Cl)cc2)c1C,-1.5,9.6,35.5,1.3,5.8,39.1*
COC(=O)c1cnc(Nc2nc(C(N)COCc3ccccc3)cs2)nc1C(F)(F)F (stereo not given),/,/,-2.2,/,/,13.0
COc1ccc2c(c1)[C@@]1(OCCC=C[C@H]1C)C(=O)N2Cc1ccc(F)cc1,/,/,-11.0,/,/,1.2
N/C(=N\OC(=O)c1ccc([N+](=O)[O-])cc1Cl)c1ccccn1,1.2,-16.0,-24.1,-28.1,53.8*,0.9
COCc1c(C(=O)N2CCN(CCOc3ccccc3)CC2)oc2ccccc12,-1.1,-21.0,16.2,-14.7,9.4,1.3
CN(Cc1cccnc1)C(=O)CCCc1c[nH]c2ccccc12,1.0,-14.4,8.3,-15.8,1.8,7.8
O=C(NCc1ccc2c(c1)OCO2)C(=O)NCC1OCCN1S(=O)(=O)c1ccccc1 (stereo not given),0.1,-11.4,-15.7,-34.7,7.5,2.0
CCn1nc(C(=O)NNC(=O)c2ccccc2)c2ccccc2c1=O,0.4,-5.8,-20.0,-15.8,2.4,3.4
COc1ccc(CCNC(=O)c2ccc(Cl)c(S(=O)(=O)N3CCCCCC3)c2)cc1,5.8,26.8*,44.2,46.3*,15.3,14.7
O=C(N/N=C/c1ccccn1)c1sc2ccccc2c1Cl,3.6,31.1,7.8,30.2,64.0*,5.5
O=c1[nH]c2ccc(Cl)cc2c(-c2ccccc2)c1SC(=S)N1CCOCC1,8.0,-18.4,55.8*,25.4,35.5,30.1
NS(=O)(=O)c1ccc(CCNc2ccn3nc(-c4cccc(C(F)(F)F)c4)cc3n2)cc1,/,/,60.8*,/,/,21.5
COc1ccc(CCNC(=O)COC(=O)Cn2cnc3ccccc32)cc1OC,1.8,-6.7,-18.1,-7.0,13.7,1.0
Cc1cc2oc(=O)cc(CN3CCN(Cc4ccc5c(c4)OCO5)CC3)c2cc1C,1.3,100.4*,20.6,-27.7,19.2,6.6
Cc1c(/C=N/NC(=O)c2sc3ccccc3c2Cl)cnn1C,-3.8,-12.6,12.8,-19.0,47.8*,7.3
N#Cc1ccccc1Sc1ccccc1C(=O)Nc1ccc2ccccc2c1,1.3,2.4,29.9,2.6,58.2*,1.3

# From PubChem BioAssay
